One may read the Ki as a dissociation constant, usually derived from enzyme kinetics or from competition with a known ligand.

Active and inactive are the calls of the source. The calls are words filed in the database; no cut-off is given here.

In data set [1] the target is T1, Biotin--protein ligase (Homo sapiens, UniProt P50747).
T1 sequence (P50747 whole entry): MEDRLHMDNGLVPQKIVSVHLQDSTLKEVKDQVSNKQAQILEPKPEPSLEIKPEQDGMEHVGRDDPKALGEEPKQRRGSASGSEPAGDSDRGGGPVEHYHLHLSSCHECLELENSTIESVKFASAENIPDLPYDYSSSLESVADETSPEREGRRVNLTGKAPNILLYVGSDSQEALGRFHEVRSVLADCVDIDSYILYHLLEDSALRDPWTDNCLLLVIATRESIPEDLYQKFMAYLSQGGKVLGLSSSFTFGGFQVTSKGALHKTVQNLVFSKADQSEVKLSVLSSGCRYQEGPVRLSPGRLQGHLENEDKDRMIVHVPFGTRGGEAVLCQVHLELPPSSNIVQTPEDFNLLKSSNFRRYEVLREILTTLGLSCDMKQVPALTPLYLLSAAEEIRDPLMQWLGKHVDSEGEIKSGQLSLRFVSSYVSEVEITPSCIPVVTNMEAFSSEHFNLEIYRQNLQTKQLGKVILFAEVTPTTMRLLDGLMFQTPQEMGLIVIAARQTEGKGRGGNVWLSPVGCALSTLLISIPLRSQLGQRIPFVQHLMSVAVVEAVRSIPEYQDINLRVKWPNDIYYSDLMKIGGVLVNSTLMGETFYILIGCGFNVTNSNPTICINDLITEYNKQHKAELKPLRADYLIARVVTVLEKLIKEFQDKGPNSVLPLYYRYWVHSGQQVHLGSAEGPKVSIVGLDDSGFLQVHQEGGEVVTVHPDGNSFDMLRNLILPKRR
Nature of the data set: Inhibition of human biotin protein ligase assessed as reduction in 3H-biotin incorporation into pyruvate carboxylase biotin domain after 10 mins by liquid scintillation counting analysis. The gist of the method:
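Recombinant human BPL; radiolabeled biotin transfer onto an acceptor protein measured with 100 μM compound included in the assay medium.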

A short description of data set [2]: Inhibition of Staphylococcus aureus biotin protein ligase assessed as reduction in 3H-biotin incorporation into Staphylococcus aureus pyruvate carboxylase biotin domain after 10 mins by liquid scintillation counting analysis. The gist of the method:
(§1)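 Recombinant S. aureus BPL; enzymatic incorporation of radiolabeled biotin onto an acceptor protein measured across varying inhibitor concentrations to give IC50. Ki calculated from IC50 assuming competitive inhibition versus biotin, using the known KM for biotin.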

Data set [3] has as its system Staphylococcus aureus. Briefly: Growth inhibition of Staphylococcus aureus ATCC 49775 after 16 to 20 hrs by microbroth dilution method relative to control. On the set-up: concentration or dose not given beside the values. The format is functional. In a few lines:
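S. aureus ATCC 49775 cultured with compound; growth read spectrophotometrically at 600 nm 20 h post-treatment. Activity called where culture optical density fell by >40% relative to nontreated controls.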
On the technique in general: Broth dilution looks for growth in wells or tubes with falling amounts of substance.

Data set [4] in a line: Cytotoxicity against human HepG2 cells assessed as decrease in cell viability at 40 ug/ml after 24 to 48 hrs by WST-1 assay. The format is toxicity, cell-based. In a few lines: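 Cultured HepG2 cells (ATCC HB-8065) exposed to compound at a single concentration of 40 μg/mL to assess cytotoxicity.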
On the technique in general: Tetrazolium assays rely on reduction of a dye to a coloured formazan, in cell work by metabolically active cells.

Data set [5] is described as follows: Inhibition of Staphylococcus aureus C-terminal His6-tagged biotin protein ligase assessed as reduction in 3H-biotin incorporation into biotin domain of substrate. In a few lines: as §1
Data set [6] in a line: Selectivity ratio of Ki for Staphylococcus aureus C-terminal His6-tagged biotin protein ligase to Ki for human C-terminal His6-tagged biotin protein ligase. The gist of the method: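 Recombinant S. aureus and human BPLs; enzymatic incorporation of radiolabeled biotin onto an acceptor protein measured across varying compound concentrations. IC50 converted to Ki assuming competition with biotin, using the known biotin KM. Human enzyme tested with 100 μM compound in the assay.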

The test system of data set [7] is Staphylococcus aureus. Briefly: Growth inhibition of Staphylococcus aureus RN4220 harboring pCN51 at 16 ug/ml measured every 30 mins for 16 hrs. The format is functional. The gist of the method: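 Cultures grown in medium with 16 μg/mL compound for 16 h; optical density read every 30 min and compared with nontreated controls. Part of a target-overexpression test of the BPL mechanism.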

Regarding `O=C1N[C@H]2[C@H](CS[C@H]2CCCCCc2cn(Cc3ccc(O)cc3)nn2)N1`, the Ki in data set [1] was above 16 µM; in data set [2], 1.59 µM.

For the molecule `O=C1N[C@H]2[C@H](CS[C@H]2CCCCCc2cn(Cc3ccc(C(=O)O)cc3)nn2)N1`, the results for the Ki in data set [1] and in data set [2] were above 16 µM and 0.67 µM, respectively.

Turning to `O=C1N[C@H]2[C@H](CS[C@H]2CCCCCc2cn(Cc3ccccc3F)nn2)N1`, the Ki in data set [1] is above 16 µM; in data set [2], above 10 µM.

In the case of `O=C1N[C@H]2[C@H](CS[C@H]2CCCCCc2cn(Cc3cccc(C(F)(F)F)c3)nn2)N1`, the values for the Ki in data set [1] and in data set [2] were above 16 µM and above 10 µM, respectively.

With `COc1ccc(Cn2cc(CCCCC[C@@H]3SC[C@@H]4NC(=O)N[C@@H]43)nn2)cc1`, the results for the Ki in data set [1] and in data set [2] were above 16 µM and above 10 µM, respectively.

`O=C1N[C@H]2[C@H](CS[C@H]2CCCCCc2cn(Cc3ccc(F)cc3)nn2)N1`: the Ki in data set [1] is above 16 µM; in data set [2], 0.6 µM. Further, the “growth inhibition (GI)” value in data set [3] was above 40%. Moreover, the Activity in data set [4] was above 40 µg/mL.

Take `CC(C)(C)c1ccc(Cn2cc(CCCCC[C@@H]3SC[C@@H]4NC(=O)N[C@@H]43)nn2)cc1`: the values for the Ki in data set [1] and in data set [2] were above 16 µM and 1.1 µM, respectively. Further, the “growth inhibition (GI)” value in data set [3] is on record as above 40%.

As for `COc1ccccc1Cn1cc(CCCCC[C@@H]2SC[C@@H]3NC(=O)N[C@@H]32)nn1`, the Ki in data set [1] was above 16 µM; in data set [2], 0.53 µM.

Take `O=C1N[C@H]2[C@H](CS[C@H]2CCCCCc2cn(Cc3cccc(O)c3)nn2)N1`: the Ki is above 16 µM in data set [1] and above 10 µM in data set [2].

Consider `Cc1ccc2oc(=O)n(CCCCn3cc(CCCCC[C@@H]4SC[C@@H]5NC(=O)N[C@@H]54)nn3)c2c1`, for which the Ki in data set [5] is 0.09 µM. Further, in data set [6], the Ratio Ki was above 1000.

As to `O=C1N[C@H]2[C@H](CS[C@H]2CCCCCc2cn(Cc3ccccc3Br)nn2)N1`, the results for the Ki in data set [1] and in data set [2] were above 16 µM and 0.96 µM, respectively. In addition, the “growth inhibition (GI)” value in data set [3] was above 40%.

`Nc1cccc(Cn2cc(CCCCC[C@@H]3SC[C@@H]4NC(=O)N[C@@H]43)nn2)c1`: the Ki in data set [1] is above 16 µM; in data set [2], above 10 µM.

On to `O=C1N[C@H]2[C@H](CS[C@H]2CCCCCc2cn(Cc3ccc(Cl)cc3)nn2)N1`, for which the figures for the Ki in data set [1] and in data set [2] were above 16 µM and 1.1 µM, respectively. In data set [3], the “growth inhibition (GI)” value was above 40%. In addition, the Activity in data set [4] is above 40 µg/mL.

As to `Nc1ccc(Cn2cc(CCCCC[C@@H]3SC[C@@H]4NC(=O)N[C@@H]43)nn2)cc1`, the Ki in data set [1] is above 16 µM; in data set [2], above 10 µM.

For the molecule `Cc1ccc(Cn2cc(CCCCC[C@@H]3SC[C@@H]4NC(=O)N[C@@H]43)nn2)cc1`, the Ki in data set [1] is above 16 µM; in data set [2], above 10 µM.

For `O=C1N[C@H]2[C@H](CS[C@H]2CCCCCc2cn(Cc3ccccc3O)nn2)N1`, the Ki was above 16 µM in data set [1] and above 10 µM in data set [2].

As for `O=C1N[C@H]2[C@H](CS[C@H]2CCCCCc2cn(Cc3ccc(I)cc3)nn2)N1`, the Ki in data set [1] is above 16 µM; in data set [2], 0.56 µM. The “growth inhibition (GI)” value in data set [3] is on record as above 40%.

`O=C1N[C@H]2[C@H](CS[C@H]2CCCCCc2cn(Cc3ccc(F)c(F)c3)nn2)N1`: the Ki in data set [1] was above 16 µM; in data set [2], above 10 µM.

For `Cc1cccc(Cn2cc(CCCCC[C@@H]3SC[C@@H]4NC(=O)N[C@@H]43)nn2)c1`, the figures for the inhibition constant (Ki) in data set [1] and in data set [2] were above 16 µM and 0.71 µM, respectively. Also, in data set [3], the “growth inhibition (GI)” value is reported as above 40%.

As to `O=C1N[C@H]2[C@H](CS[C@H]2CCCCCc2cn(Cc3cccc(I)c3)nn2)N1`, the Ki in data set [1] is above 16 µM; in data set [2], above 10 µM.

`O=C1N[C@H]2[C@H](CS[C@H]2CCCCCc2cn(Cc3ccc(C(F)(F)F)cc3)nn2)N1`: the inhibition constant (Ki) in data set [1] was above 16 µM; in data set [2] it was above 10 µM.

Regarding `O=C1N[C@H]2[C@H](CS[C@H]2CCCCCc2cn(Cc3ccccc3Cl)nn2)N1`, the Ki is above 16 µM in data set [1] and above 10 µM in data set [2].

Regarding `O=C1N[C@H]2[C@H](CS[C@H]2CCCCCc2cn(Cc3cccc(Cl)c3)nn2)N1`, the Ki was above 16 µM in data set [1] and 0.39 µM in data set [2]. Besides, in data set [3], the “growth inhibition (GI)” value was above 40%. Further, in data set [4], the Activity was above 40 µg/mL.

In the case of `COc1cccc(Cn2cc(CCCCC[C@@H]3SC[C@@H]4NC(=O)N[C@@H]43)nn2)c1`, the Ki was above 16 µM in data set [1] and 1.1 µM in data set [2].

Consider `Nc1ccccc1Cn1cc(CCCCC[C@@H]2SC[C@@H]3NC(=O)N[C@@H]32)nn1`, for which, in data set [7], the “growth inhibition (GI)” value is “Active”. Further, the Ki in data set [1] is above 16 µM; in data set [2], 1.48 µM. The “growth inhibition (GI)” value in data set [3] is above 40%.

Regarding `O=C1N[C@H]2[C@H](CS[C@H]2CCCCCc2cn(Cc3cccc(F)c3)nn2)N1`, in data set [7], the “growth inhibition (GI)” value was “Active”. In addition, the values for the Ki in data set [1] and in data set [2] were above 16 µM and 0.28 µM, respectively. The “growth inhibition (GI)” value in data set [3] was above 40%. In addition, the Activity in data set [4] is above 40 µg/mL.

The values above are taken from ChEMBL document CHEMBL3864176, “New Series of BPL Inhibitors To Probe the Ribose-Binding Pocket of Staphylococcus aureus Biotin Protein Ligase” (ACS Med Chem Lett, 2016).
